Laboratory results as given in ChEMBL document CHEMBL1146513, “Discorhabdins I and L, cytotoxic alkaloids from the sponge Latrunculia brevis” (J Nat Prod, 2004).
Activity calls are given as the source filed them. The rule behind the calls is not given here.

Experiments:
[1] = system: K562; experiment: Cytotoxicity against human K562 cells by SRB assay; assay type: functional, cell-based
Procedure, shortened: (§1)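 Sulforhodamine B colorimetric staining quantifies cell growth and viability. Compounds were run in vitro against a 14-line tumour panel covering prostate, ovary, breast, melanoma, endothelial, NSCLC, leukaemia, pancreas and colon lines, with values reported as GI50.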

[2] = system: IGROV-ET; experiment: Cytotoxicity against human IGROV-ET cells by SRB assay; assay type: functional, cell-based; procedure, shortened: as §1
[3] = system: PANC-1; experiment: Cytotoxicity against human PANC1 cells by SRB assay; assay type: functional, cell-based; procedure, shortened: as §1
[4] = system: LoVo; experiment: Cytotoxicity against human LoVo cells by SRB assay; assay type: functional, cell-based; procedure, shortened: as §1
[5] = system: LoVo; experiment: Cytotoxicity against human doxorubicin-resistant LoVo cells by SRB assay; assay type: functional, cell-based; procedure, shortened: as §1
[6] = Cytotoxicity against human HMEC1 cells by SRB assay; assay type: cell-based; details: hmec-1; procedure, shortened: as §1
[7] = system: SK-OV-3; experiment: Cytotoxicity against human SKOV3 cells by SRB assay; assay type: functional, cell-based; procedure, shortened: as §1
[8] = system: HT-29; experiment: Cytotoxicity against human HT-29 cells by SRB assay; assay type: functional; procedure, shortened: as §1
[9] = system: LNCaP; experiment: Cytotoxicity against human LNCAP cells by SRB assay; assay type: functional, cell-based; procedure, shortened: as §1
[10] = system: IGROV; experiment: Cytotoxicity against human IGROV cells by SRB assay; assay type: functional, cell-based; procedure, shortened: as §1
[11] = system: SK-BR-3; experiment: Cytotoxicity against human SKBR3 cells by SRB assay; assay type: functional, cell-based; procedure, shortened: as §1
[12] = system: SK-MEL-28; experiment: Cytotoxicity against human SK-MEL-28 cells by SRB assay; assay type: functional, cell-based; procedure, shortened: as §1
[13] = system: A549; experiment: Cytotoxicity against human A549 cells by SRB assay; assay type: functional, cell-based; procedure, shortened: as §1
[14] = system: DU-145; experiment: Cytotoxicity against human DU145 cells by SRB assay; assay type: functional, cell-based; procedure, shortened: as §1

In the case of `O=C1C=C[C@@]23C[C@@H](NC4=C2C2=NCCc5c[nH]c(c52)C4=O)SC3=C1` [1-DEBROMODISCORHABDIN B], the Activity [1] is reported as “Active”, the Activity [2] is reported as “Active” and the Activity [3] is reported as “Active”. For the same molecule, the Activity [4] was “Active”, the Activity [5] was “Active” and the Activity [6] was “Active”. The Activity [7] was “Active”, the GI50 [8] was 350 nM and the Activity [9] was “Active”. The Activity [10] was “Active”, the Activity [11] was “Active” and the Activity [12] was “Active”. The Activity [13] was “Active” and the Activity [14] was “Active”.

In the case of `O=C([O-])C(F)(F)F.O=C1C2=C3C4=[N+](CCc5c[nH]c1c54)[C@@H]1C(=O)C=C4S[C@@H](C[C@@]43[C@H]1O)N2` [DISCORHABDIN L], the Activity [1] is reported as “Active”, the Activity [2] is reported as “Active” and the Activity [3] is reported as “Active”. For the same molecule, the Activity [4] was “Active”, the Activity [5] was “Active” and the Activity [6] was “Active”. For the same molecule, the Activity [7] was “Active”, the GI50 [8] was 120 nM and the Activity [9] was “Active”. The Activity [10] was “Active”, the Activity [11] was “Active” and the Activity [12] was “Active”. The Activity [13] was “Active” and the Activity [14] was “Active”.
